Only some compounds are listed: those with a hit (about 1.3% of all), similar ones and a draw of the others.
PfGluPho inh = PfG6PD enzyme inhibitors, primary screen, biochemical, fluorescence intensity, uHTS; glucose-6-phosphate dehydrogenase-6-phosphogluconolactonase (Plasmodium falciparum 3D7); inhibition, % at 20 µM; PfGluPho enzyme, NADPH resazurin-diaphorase fluorescence; hit rate 0.78% among 350,000;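 active = inhibition reaching at least a set limit at 20 µM in the primary screen, cut at about 59% in these data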;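 note: 0% = DMSO wells with substrate and 100% = DMSO wells lacking glucose-6-phosphate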
HKDC1 inhibitor = HKDC1 hexokinase inhibitors, primary screen, biochemical, fluorescence, uHTS | Q2TB90 | recombinant HKDC1, G6PDH/diaphorase resazurin coupled fluorescence | inhibition, % at 20 µM | hit rate 0.16% among 340,000 | AID 493160, 2011;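 active = inhibition above about 35% when tested at 20 µM, limit read from the data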;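 note: plate controls were DMSO wells with enzyme for no effect and DMSO wells lacking enzyme for full effect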
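Test system: recombinant HKDC1 (HK5) hexokinase enzyme, produced in-house / Doses: 20 µM test compound, 1% DMSO / Timing: 90 min, room temperature / Detection: G6PDH/diaphorase-coupled fluorescence, 1 mM NADP, 100 µM resazurin, 525/613 nm / Control set: DMSO wells with and without enzyme mix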
Diaphorase inh = diaphorase inhibitors and chemical oxidizers, primary screen, counter-screen for diaphorase-coupled primary assays, biochemical, uHTS, resorufin fluorescence | hit rate 0.69% among 190,000 | diaphorase resazurin-to-resorufin fluorescence, NADH, 16 min; bacterial (C. kluyveri) enzyme, not human | inhibition, % at 20 µM;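 active = primary screen inhibition at 20 µM above a set limit, cut at about 50% in these data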;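 note: plate controls were DMSO with full reaction for no effect and wells lacking NADH for full effect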
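material = Clostridium kluyveri diaphorase enzyme | amount = 0.14 U/mL diaphorase, enzyme working solution | schedule = incubation 16 min, room temperature | detection = fluorescence of resorufin formed from resazurin, Ex 544/Em 590 nm | benchmarks = positive control minus NADH, DMSO neutral control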
G6PDH CS = L. mesenteroides G6PDH inhibitors, counter-screen for G6PDH-coupled screening assays, biochemical, Leuconostoc mesenteroides enzyme. glucose-6-phosphate dehydrogenase [Leuconostoc mesenteroides]. Purified L. mesenteroides G6PDH, diaphorase/resazurin coupled fluorescence, 45 min. inhibition, % at 5 µM. hit rate 0.12% among 200,000; in the data active = inhibition above about 50%
Tb hexokinase = Trypanosoma brucei hexokinase 1 inhibitors, primary screen, biochemical, G6PDH-coupled NADH absorbance, MLSCN library; hexokinase 1 [Trypanosoma brucei]; recombinant TbHK1, G6PDH-coupled NADH A340; inhibition, % at 10 µM; hit rate 0.11% among 220,000; AID 1430, 2008;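 active = inhibition of 50% or more in the single-dose primary screen; inactive = inhibition below 50%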
HKDC1 act conf2 = HKDC1 hexokinase activators, confirmation, biochemical, single concentration; shares compounds with HKDC1 inhibitor; recombinant HKDC1, G6PDH/diaphorase resazurin fluorescence; stronger effect = lower value; inhibition, % at 20 µM; hit rate 14% among 740;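 active = inhibition at or below a set negative limit, negative inhibition meaning the enzyme was activated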
* hit, by the source's call; . = no result shown.

SMILES	PfGluPho inh	HKDC1 inhibitor	Diaphorase inh	G6PDH CS	Tb hexokinase	HKDC1 act conf2
CNC(=O)c1c(C)[nH]c(=S)c(C#N)c1-c1ccco1	56.2	-3.7	.	.	-18.4	.
O=C(C=Cc1ccccc1)Nc1ccccc1	27.4	1.3	.	.	.	.
COc1ccc(S(=O)(=O)N2CCN(C(=O)c3cccc(Cl)c3)CC2)cc1	-33.5	-3.1	14.7	-2.7	5.1	.
Cc1nc(SCC(=O)Nc2cccc(C(=O)O)c2)n[nH]1	0.7	-7.6	.	.	.	.
C/C(=N\Nc1nc2ccccc2[nH]1)c1ccc(C)o1	21.7	12.0	9.3	-12.7	-46.3	.
Cc1ccc(OCc2n[nH]c(=S)n2N)cc1C	17.1	-5.7	-1.0	7.1	-3.7	.
Cc1cc(C)n(Cc2ccc(C(=O)N/N=C/c3ccc(-c4ccc([N+](=O)[O-])cc4)o3)o2)n1	11.1	66.0*	.	.	.	31.3
COc1ccc(OC)c2[nH]c(=O)c(CCNC(=O)c3ccc(S(=O)(=O)N4CCCC4)cc3)cc12	14.5	33.4	50.6*	4.9	-2.9	32.4
CCOc1ccc2c(c1)C(NC(C)=O)C(=O)N2CCN1CCOCC1 (centres undefined)	17.4	82.3*	.	.	.	60.9
O=C1C(Cl)=C(N2CCC(C(=O)O)CC2)C(=O)c2ccccc21	42.8	49.6*	.	.	-1.3	57.2
Cc1cnc(C(=O)OCc2ccc(C#N)cc2)cn1	-13.1	2.0	.	.	.	.
CC1CCc2cc(F)cc3c(O)c(C(=O)NCCN(C)C)c(=O)n1c23 (centres undefined)	10.8	-1.2	.	.	.	.
CC(=O)NC1C(=O)N(CCN2CCOCC2)c2ccc(Br)cc21 (centres undefined)	18.9	80.8*	.	.	.	61.0
C/C(=N\NC(=O)c1cc(C2CC2)nc2ccccc12)c1ccc(O)cc1O	-20.2	-44.0	.	.	.	-5.6
Fc1ccc(N=C2NN=C(c3cc(F)ccc3F)CS2)cc1	19.2	-218.3	17.9	6.6	-0.8	-131.9*
O=C(c1ccccc1)c1ccc(CN2C(=O)c3ccccc3C2=O)o1	7.6	-8.8	9.6	10.1	-13.9	.
CN(CCN1CCOCC1)Cc1nc(-c2cccs2)no1	-4.2	-8.6	-0.6	5.1	-3.9	.
Fc1ccccc1N=C1NN=C(c2ccccc2)CS1	1.2	-82.5	16.4	8.3	-29.3	-53.4*
C#CCOCCOCCOCCNc1nc(N2CCN(C(=O)CCCCCCCCCCNC(=O)[C@@H](CCC(=O)O)n3cc(CCCCCN)nn3)CC2)nc(N2CCN(C(=O)CCCCCCCCCCNC(=O)[C@H]([C@@H](C)CC)n3cc(CCCCCN)nn3)CC2)n1	7.7	-1.9	.	.	.	.
COc1ccc(-c2nc(-c3ccccc3)c(-c3cc([N+](=O)[O-])ccc3C)[nH]2)cc1O	46.7	8.0	28.7	6.4	-8.5	.
COc1ccc(-c2c3c(=O)n(C)c(=O)n(C)c3cn2-c2cc(OC)ccc2OC)cc1	8.2	0.5	4.5	-1.4	-13.6	.
Cc1nc(-c2ccc(NC(=O)C(C)(C)C)cc2)c(-c2ccccc2)o1	5.8	-3.3	.	.	.	.
COc1cccc(C(=O)NCC(c2ccco2)N2CCc3ccccc3C2)c1 (centres undefined)	17.6	34.6	.	.	.	-0.2
CC(C(=O)O)N1C(=O)/C(=C/C=C/c2ccco2)SC1=S (centres undefined)	56.5	56.0*	42.0	16.7	30.4	4.8
O=C(CSc1n[nH]c(=O)[nH]c1=O)Nc1ccc2c(c1)C(=O)c1ccccc1C2=O	-22.1	52.3*	.	.	2.0	14.1
O=C(Nc1ccc(Nc2ccncc2)cc1)c1ccc(Nc2ccnc3ccc([N+](=O)[O-])cc23)cc1	49.9	43.7*	.	.	-35.1	-7.2
CC(=O)N1c2ccc(Cl)cc2C2C=CCC2C1c1cccc2ccccc12 (centres undefined)	15.4	42.5*	15.8	-4.6	27.1	3.1
COc1cc2c(C#N)c(N3CCc4ccccc4C3)nc(N)c2c(N)n1	33.1	40.8*	61.3*	-27.7	14.6	-20.8

Assay outcomes (PubChem BioAssay)
